We go through five molecules from ChEMBL document CHEMBL4145683, “Total Synthesis and Structure-Activity Relationships Study of Odilorhabdins, a New Class of Peptides Showing Potent Antibacterial Activity” (J Med Chem, 2018).

Data set [1] concerns Klebsiella pneumoniae. Briefly: Antimicrobial activity against Klebsiella pneumoniae ATCC 43816 by broth microdilution method. The data set is classed as functional. In short, it runs like this:
(§1)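 Broth microdilution MIC per CLSI M07-A10, with inoculum prepared by direct colony suspension. Reference strains were from ATCC and NCTC.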
(Dilution methods test growth across graded concentrations, often in twofold steps.)

Data set [2] relates to Escherichia coli. Description: Inhibition of bacterial protein synthesis in cell-free Escherichia coli incubated for 1 hr and measured for every 20 mins by bacterial cell-free transcription-translation assay. It is filed as functional. The conditions noted are these: Escherichia coli. In short, it runs like this: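 E. coli cell-free coupled transcription-translation used a GFP gene in pEXP5-CT as template, started with 1 μg plasmid in 50 μL reactions. Feed buffer was added at 30 min, with incubation at 30 °C. Fluorescence (ex 475/em 520 nm) was read every 20 min. IC50 was taken at 1 h after feed addition from a four-parameter log(inhibitor)–response fit. Duplicates.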

The test system of data set [3] is Klebsiella pneumoniae. Description: Antimicrobial activity against Klebsiella pneumoniae ATCC 13883 by broth microdilution method. It is filed as functional. In short, it runs like this: as §1
The test system of data set [4] is Klebsiella pneumoniae. Briefly: Antimicrobial activity against Klebsiella pneumoniae ATCC BAA-1905 by broth microdilution method. The data set is classed as functional. In short, it runs like this:
as §1

The subject of data set [5] is Klebsiella pneumoniae. Briefly: Antimicrobial activity against Klebsiella pneumoniae ATCC BAA-1904 by broth microdilution method. The data set is classed as functional. In short, it runs like this:
as §1

The subject of data set [6] is Klebsiella pneumoniae. Briefly: Antimicrobial activity against Klebsiella pneumoniae NCTC 13438 by broth microdilution method. The data set is classed as functional. The method in brief: as §1
Data set [7] relates to Klebsiella pneumoniae. Description: Antimicrobial activity against Klebsiella pneumoniae NCTC 13439 by broth microdilution method. The data set is classed as functional. In short, it runs like this: as §1
For data set [8], the system named is Klebsiella pneumoniae. Briefly: Antimicrobial activity against Klebsiella pneumoniae ATCC BAA-2146 by broth microdilution method. It is filed as functional. In short, it runs like this: as §1
Data set [9] has as its system Klebsiella pneumoniae. Description: Antimicrobial activity against Klebsiella pneumoniae ATCC BAA-2472 by broth microdilution method. The data set is classed as functional. In short, it runs like this: as §1
The test system of data set [10] is Klebsiella pneumoniae. Briefly: Antimicrobial activity against Klebsiella pneumoniae ATCC BAA-2473 by broth microdilution method. It is filed as functional. In short, it runs like this:
as §1

For data set [11], the system named is Klebsiella pneumoniae. Briefly: Antimicrobial activity against Klebsiella pneumoniae NCTC 13443 by broth microdilution method. It is filed as functional. The method in brief:
as §1

The test system of data set [12] is Klebsiella pneumoniae. Description: Antimicrobial activity against Klebsiella pneumoniae NCTC 13442 by broth microdilution method. It is filed as functional. The method in brief: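 CLSI broth microdilution with direct colony suspension inoculum, per CLSI M07-A10. Reference strain taken from the NCTC collection.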
For data set [13], the system named is Escherichia coli. Briefly: Antimicrobial activity against Escherichia coli ATCC BAA-2340 by broth microdilution method. The data set is classed as functional. The method in brief: as §1
In data set [14] the test system is Escherichia coli. Description: Antimicrobial activity against Escherichia coli ATCC BAA-2452 by broth microdilution method. It is filed as functional. In short, it runs like this:
as §1

The subject of data set [15] is Escherichia coli. Description: Antimicrobial activity against Escherichia coli ATCC BAA-2469 by broth microdilution method. The data set is classed as functional. The method in brief: as §1
Data set [16] has as its system Enterobacter cloacae. Briefly: Antimicrobial activity against Enterobacter cloacae ATCC BAA-2468 by broth microdilution method. The data set is classed as functional.
Data set [17] in a line: Inhibition of mammalian protein synthesis in rabbit reticulocyte lysate system incubated for 1 hr by mammalian cell-free transcription-translation assay. Further details: species or system Oryctolagus cuniculus.
The subject of data set [18] is mammalian protein synthesis. Briefly: Selectivity index, ratio of IC50 for inhibition of mammalian protein synthesis in rabbit reticulocyte lysate system incubated for 1 hr by mammalian cell-free transcription-translation assay to IC50 for Inhibition of bacterial protein synthesis in cell-free Escherichia coli. The data set is classed as toxicity.
Data set [19] deals with Escherichia coli. Briefly: microbe, parasite or virus in culture. The conditions noted are these: ATCC 25922.
The subject of data set [20] is Klebsiella pneumoniae. Description: Antimicrobial activity against Klebsiella pneumoniae ATCC 13883 infected in neutropenic mouse pulmonary infection model assessed as reduction in lung bacterial load at 40 mg/kg, sc dosed 1 hr post infection and measured 8 hrs post infection relative to untreated control. It is filed as functional. The method in brief:
(§2)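 Mice were acclimatized for 5 days and made neutropenic with intraperitoneal cyclophosphamide (150 mg/kg on day 4, 100 mg/kg on day 1 pre-infection). They were infected intranasally with 2 × 10^6 CFU/mouse. At 1 h, a single SC dose was given in 10 mL/kg (6 mice/dose). […] A pretreatment group was sampled at 1 h. At 8 h, lungs were homogenized and plated on TSA for CFU. Analysis was one-way ANOVA with Dunnett's test vs vehicle.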

The subject of data set [21] is Klebsiella pneumoniae. Description: Antimicrobial activity against Klebsiella pneumoniae ATCC 13883 infected in neutropenic mouse pulmonary infection model assessed as reduction in lung bacterial load at 80 mg/kg, sc dosed 1 hr post infection and measured 8 hrs post infection relative to untreated control. The data set is classed as functional. The method in brief:
as §2

Data set [22] relates to Klebsiella pneumoniae. Briefly: Antimicrobial activity against Klebsiella pneumoniae ATCC 13883 infected in neutropenic mouse pulmonary infection model assessed as reduction in lung bacterial load at 30 mg/kg, iv dosed 1 hr post infection and measured 8 hrs post infection relative to untreated control. It is filed as functional, organism-based. The method in brief:
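Neutropenia induced by intraperitoneal cyclophosphamide (150 mg/kg day 4, 100 mg/kg day 1 before infection); intranasal infection at 2 × 10^6 CFU/mouse. Single iv dose at 10 mL/kg given 1 h post-infection. An untreated group was sacrificed at 1 h for baseline burden. At 8 h, lungs were homogenized, serially diluted and plated on TSA for CFU. Comparison versus vehicle by one-way ANOVA with Dunnett's test.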

[23] abbreviates: Klebsiella pneumoniae, ATCC 43816, read-out: MIC.

In brackets after ≈: the same amount, converted by molar mass. Activity calls are given as the source filed them. The calls are words filed in the database; no cut-off is given here. Bounds are passed on as bounds.

Take `N=C(N)NCC/C=C(\NC(=O)[C@H](CCCCN)NC(=O)[C@H](Cc1cnc[nH]1)NC(=O)[C@@H]1CCCN1C(=O)[C@@H](CCCN)NC(=O)CNC(=O)[C@@H](NC(=O)[C@@H](NC(=O)[C@@H](N)CCCCN)[C@@H](O)CN)[C@@H](O)CN)C(=O)N[C@@H](CCCCN)C(=O)NCCCCN`: the MIC turned out to be 4 µg/mL (≈ 3.16 µM) in data set [1]; 4 µg/mL (≈ 3.16 µM) in data set [1] (setting [23]); 4 µg/mL (≈ 3.16 µM) in [3]; 4 µg/mL (≈ 3.16 µM) in [4]; 2 µg/mL (≈ 1.58 µM) in data set [5]; 4 µg/mL (≈ 3.16 µM) in data set [6]. For the same molecule, the MIC came to 2 µg/mL (≈ 1.58 µM) in data set [7]; 2 µg/mL (≈ 1.58 µM) in data set [8]; 4 µg/mL (≈ 3.16 µM) in data set [9]; 4 µg/mL (≈ 3.16 µM) in data set [10]; 4 µg/mL (≈ 3.16 µM) in data set [11]; 8 µg/mL (≈ 6.33 µM) in data set [12]. Moreover, the MIC in data set [13] amounted to 8 µg/mL (≈ 6.33 µM); in data set [14] it was 8 µg/mL (≈ 6.33 µM); in [15], 4 µg/mL (≈ 3.16 µM); in data set [16], 4 µg/mL (≈ 3.16 µM); in [19], 8 µg/mL (≈ 6.33 µM). Besides, the IC50 (commonly the concentration at which inhibition is half-maximal) in data set [2] was 0.63 µM; in data set [17], 10.3 µM. In addition, the selectivity ratio at 1 h in [18] came out at 16.
On to `C[C@H](NC(=O)[C@@H](NC(=O)[C@@H](N)CCCCN)[C@@H](O)CN)C(=O)NCC(=O)N[C@H](CCCN)C(=O)N1CCC[C@H]1C(=O)N[C@@H](Cc1cnc[nH]1)C(=O)N[C@@H](CCCCN)C(=O)N/C(=C\CCNC(=N)N)C(=O)O.Cl`, for which the figures for the Activity in [20] and in data set [21] were 2 log10CFU/ml and 3 log10CFU/ml, respectively.
For the molecule `C[C@H](NC(=O)[C@@H](NC(=O)[C@@H](N)CCCCN)[C@@H](O)CN)C(=O)NCC(=O)N[C@H](CCCN)C(=O)N1CCC[C@H]1C(=O)N[C@@H](Cc1cnc[nH]1)C(=O)N[C@@H](CCCCN)C(=O)N/C(=C\CCNC(=N)N)C(=O)O`, the MIC amounted to 4 µg/mL (≈ 3.92 µM) in data set [1] (setting [23]); 4 µg/mL (≈ 3.92 µM) in data set [3]; 8 µg/mL (≈ 7.83 µM) in [4]; 4 µg/mL (≈ 3.92 µM) in data set [5]; 8 µg/mL (≈ 7.83 µM) in data set [6]; 4 µg/mL (≈ 3.92 µM) in data set [7]. Further, the MIC is 4 µg/mL (≈ 3.92 µM) in [8]; 4 µg/mL (≈ 3.92 µM) in [9]; 4 µg/mL (≈ 3.92 µM) in data set [10]; 4 µg/mL (≈ 3.92 µM) in data set [11]; 4 µg/mL (≈ 3.92 µM) in [12]; 16 µg/mL (≈ 15.7 µM) in data set [13]. Moreover, the MIC in data set [14] is 16 µg/mL (≈ 15.7 µM); in data set [15], 16 µg/mL (≈ 15.7 µM); in data set [16], 4 µg/mL (≈ 3.92 µM); in data set [19] it was 16 µg/mL (≈ 15.7 µM). Moreover, the IC50 in [2] was 0.55 µM; in [17] it was 168 µM. The selectivity ratio at 1 h in data set [18] was found to be 300.
Take `O=C(O)c1cn(C2CC2)c2cc(N3CCNCC3)c(F)cc2c1=O` [CIPROFLOXACIN]: the MIC in [1] (setting [23]) was at most 0.125 µg/mL; in [3] it was 0.5 µg/mL (≈ 1.51 µM); in data set [4], above 64 µg/mL; in data set [5] it was 0.5 µg/mL (≈ 1.51 µM); in data set [6], above 64 µg/mL; in [7], 32 µg/mL (≈ 96.6 µM). In addition, the MIC is above 64 µg/mL in data set [8]; above 64 µg/mL in data set [9]; above 64 µg/mL in data set [10]; above 64 µg/mL in data set [11]; 8 µg/mL (≈ 24.1 µM) in data set [12]; above 64 µg/mL in data set [13]. Besides, the MIC in data set [14] was below 0.125 µg/mL; in [15], above 64 µg/mL; in data set [19], below 0.25 µg/mL. Besides, the outcome in data set [22] was Active.
As to `C[C@@H](O)[C@H]1C(=O)N2C(C(=O)O)=C(SCCNC=N)C[C@H]12` [IMIPENEM ANHYDROUS], the MIC is 1 µg/mL (≈ 3.34 µM) in data set [1] (setting [23]); 2 µg/mL (≈ 6.68 µM) in data set [3]; above 64 µg/mL in data set [4]; 64 µg/mL (≈ 214 µM) in data set [5]; above 64 µg/mL in data set [6]; 64 µg/mL (≈ 214 µM) in [7]. Moreover, the MIC in data set [8] is above 64 µg/mL; in [9] it was above 64 µg/mL; in data set [10], above 64 µg/mL; in data set [11], above 64 µg/mL; in data set [12] it was above 64 µg/mL; in data set [13], 32 µg/mL (≈ 107 µM). The MIC in [14] was above 64 µg/mL; in data set [15], above 64 µg/mL; in data set [16] it was above 64 µg/mL; in data set [19], 0.5 µg/mL (≈ 1.67 µM).
